Measured values: the EternaBench riboswitch data

Test system: MS2 coat protein
Assay: apparent Kd, MS2 coat protein; higher = weaker binding; RNA-MaP array; FMN 200 µM where present
Outline: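 Apparent Kd: the median of filtered binding-curve fits from single clusters. Designs were transcribed on Illumina sequencing-chip clusters by stalled E. coli RNA polymerase and titrated with SNAP-549-labelled MS2 coat protein from 0.7 or 1.5 nM, doubling to 3 µM, in 100 mM Tris-HCl pH 7.5, 80 mM KCl, 4 mM MgCl2, BSA, DTT, yeast tRNA and Tween-20. Each series ran without and then with constant ligand, and green signal was normalised to red-channel RNA signal and control-cluster median Fmax.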

[1] = designed as: OFF switch for flavin mononucleotide, no ligand
[2] = ligand present: flavin mononucleotide, designed as: OFF switch for flavin mononucleotide
[3] = designed as: ON switch for flavin mononucleotide, no ligand
[4] = ligand present: flavin mononucleotide, designed as: ON switch for flavin mononucleotide

| Sequence | apparent Kd [1] | apparent Kd [2] | apparent Kd [3] | apparent Kd [4] |
| --- | --- | --- | --- | --- |
| UUGUUACAUGAGGAUCACCCAUGUGAGGAUAUGGCCCGCCCGGCGUGUGCUGGUUUUGUCAGAAGGCGCGUGGG | 61.6 nM | 170 nM | – | – |
| ACCCAGUUUUGCACUACAUGAGGAUCACCCAUGUGAGCGAGCAGAAGGACGAUGGGUGGAAAAUCGUAGGAUAUGCACUGGGCU | – | – | 44.8 nM | 12.3 nM |
| CUGUAGUGAGGAUAUUAUUUGCAAGCCCUAGACGGCGCGAAUGAGAAGGUACAUGAGGAUCACCCAUGUGGUUG | 126 nM | 297 nM | – | – |
| GCGUGGAAUACAGGAUAUGUUGUACAAUAAUCUUUGAGGCAUUGAGAUUAUACAGAAGGGUAAACAUGAGGAUCACCCAUGUAA | 31 nM | 25.1 nM | – | – |
| UCCUUGUCCUGAGGAUAUCCGUAGUGACCGAAAGGAGAAGGCAGGACAUGAGGAUCACCCAUGUACCCAGAAAACGUGCAGAGU | 48.1 nM | 525 nM | – | – |
| GCACUGGAUGUAGGAUAUCAGGACGAUAAGUCCUGAGAAGGACAUGAGGAUCACCCAUGUAAUAACUCCCAGUGCUAUAAUAUA | 16.4 nM | 20.1 nM | – | – |
| GUCAACUCGUGAGGAUAUACAACACUGCUUCGGCAGUGUAUUAAGAUCACAUGAGGAUCACCCAUGUAGAAGGCACGAGCUGAU | 14.4 nM | 214 nM | – | – |
| UCAUUUCAGUAAGGAUAUUAAAACAUGACGAUACAUGAGGAUCACCCAUGUUAAGAAGGUACUAAUACAAAUAAUGCAUUGUUC | 14.7 nM | 15.5 nM | – | – |
| UUAGGAUGUGAAGGAUAUGCCGAGUUAAGCCCAGCAGAAGGUUACAUACCUUUUGAUACAUGAGGAUCACCCAUGUUCUAAGAU | – | – | 41.6 nM | 28.3 nM |
| ACGCAGCUGGGUGAGGAUAUCGGUGGUACUACAUGAGGAUCACCCAUGUCCGAAGCUCGGACCUCCGAGAAGGCGCCCGGCUGCG | – | – | 284 nM | 31.4 nM |
| GUCAAGUGAGGAUAUGAUUGUACGGCAGACUAGCGUCUGCAUCAGAAGGCACAUGAGGAUCACCCAUGUUUGUC | 19.1 nM | 16.9 nM | – | – |
| AUCAGCUCGUCAGGAUAUACGUCACUGCGUCAGCAGUGUGGUAAGAUCACAUGAGGAUCACCCAUGUAGAAGGGACGACCUGAU | 13.8 nM | 278 nM | – | – |
| AGAUACAACCAGAAGGACAUGAGGAUCACCCAUGUAGGAUAUGGGUUACACGUUCCUGGGAAUUGUAACGACGCUACGAAGAGU | – | – | 126 nM | 12.8 nM |
| UCUUUACUGGUCAGGAUAUACAUUCGCUACUCUUUGUAGAAGGGACAUGAGGAUCACCCAUGUACUUUACAUUC | 17.9 nM | 18 nM | – | – |
| UUCAUGUGAGGAUAUGCGGCACCAGGUGGGCCUGGCGCUGAGCAGAAGGCACAUGAGGAUCACCCAUGUGCUCC | 29.7 nM | 56.7 nM | – | – |
| GUGGUCAGACAUGAGGAUCACCCAUGUGGAAUAAAUAAGGAGAAGGAUAUUCAAUAUAGGAUAUAGAAGAAGGUCUGGUUGGUG | – | – | 73.7 nM | 82.7 nM |
| ACACUGCGAGGAUAUACAUGAGGAUCACCCAUGUGUCGGCAGGUACGGUAGCACUAGUGUAGAAGGCGCAUUGG | 24.6 nM | 42 nM | – | – |
| ACCAUUUACUAAUUAUCUAUACAUGAGGAUCACCCAUGUUAUGAGGAUAUCAUCGUGAAACACGAUGAGAAGGUAUAGCAUUCG | 18.1 nM | 22.1 nM | – | – |
| CUGUACAUAGGAUAUAGUUGUUUUUACAUGAGGAUCACCCAUGUUACUCCUCUCUCUCUUCUAGAAGGAUGUUUUU | 79.8 nM | 58.4 nM | – | – |
| GUGUACAGAGGAUAUACACGAGUAGUUACGAAAGUAACUAUACAUGAGGAUCACCCAUGUAGAAGGCUGUACAC | 19.1 nM | 30.5 nM | – | – |
| CUAAAUCAUGUAGGAUAUGCGUGGCGAAGCUAUGCAGAAGGACAUGAGGAUCACCCAUGUUUUUCCGUCUGCGUACAGACGGAA | 259 nM | 260 nM | – | – |
| ACAUGAGGAUCACCCAUGUAUUUGUAGGAUAUACACAAUUAUUUAUUACUCUAAUUAAUAUGUUUGUAGAAGGACACUGCAUGA | 11.5 nM | 11.9 nM | – | – |
| CGAUAACCACAGAAGGCCCGGGACAUGAGGAUCACCCAUGUAGAAAGUGGGAGGAUAUGUGUACGCGGCAUGCUGACCUCGUGA | – | – | 210 nM | 28.6 nM |
| GUGAAACAUGAGGAUCACCCAUGUGAGGAUAUGUUUUAGUAAUGAUGAAAGUAAAUCUACAGAAGGCACAAUGG | 75.8 nM | 117 nM | – | – |
| AGCCCGGGAGGAUAUCCAAUAUAUGACAUGAGGAUCACCCAUGUUUCCACUCGUACCUCCGGAGAAGGCCCGGCGA | 19.7 nM | 19.4 nM | – | – |
| GUACGUGGACAGAAGGUGACAUGAGGAUCACCCAUGUUAGUUGAGGUACCAGCGAUCUGCGUGAUUGAGGAUAUGUCUGCGGGC | 11.9 nM | 13.8 nM | – | – |
| GUUUAGUGAGGAUAUGUGGCUUCGAUCGAGCGCGGUCUGCUACAGAAGGCACAUGAGGAUCACCCAUGUUUCUC | 118 nM | 424 nM | – | – |
| GGGUACAUCGGAGGAUAUCAUGUAAAUACAUGAGGAUCACCCAUGUCGAUGGAGACCUCGGAGAUUGAGAAGGCCGAUGUACCG | – | – | 694 nM | 201 nM |

| Sequence | apparent Kd [1] | apparent Kd [2] | apparent Kd [3] | apparent Kd [4] |
| --- | --- | --- | --- | --- |
| UGUUAGUAGUGAGGAUAUACAUACACCUUACAUGAGGAUCACCCAUGUUUUAAGAUUGAUAGAUAGUAGAAGGCACAUGAUGAU | – | – | 59 nM | 23 nM |
| CUCGUGUGAGGAUAUGCGGGCGGGCGCGUUUGUGUUUGUUUGUAGAAGGUACAUGAGGAUCACCCAUGUGCUGG | 24 nM | 80.9 nM | – | – |
| AUAAAGUCAGGAUAUGUAAGAAUAACGAAAGUUAUAAAGAAACAGAAGGGACAUGAGGAUCACCCAUGUAAAAU | 29.6 nM | 30.5 nM | – | – |
| UUGUGCUUAGAGAAGGUUCAAACUACAUAUUGCGCACAUGAGGAUCACCCAUGUUGGUGAAUAAGAAAGGAUAUUUGACUGUGC | 487 nM | 360 nM | – | – |
| GCUGGUCGAGGAUAUGCAAUCGUGCUUCGGCACGUAAGGUCACAUGAGGAUCACCCAUGUAGAAGGUGACCAGC | 17.1 nM | 23.3 nM | – | – |
| AAGCAGGGAGGAUAUACAUGGACACACAUUGGUGUAGAACUACAUGAGGAUCACCCAUGUAGAAGGCCCAAAUA | 52.9 nM | 71.5 nM | – | – |
| AAAAGACAUGAGGAUCACCCAUGUCAAGACGUGGGAGGAUAUGUAUGGAAACCAGACUGUACAGAAGGCCUUUGUC | – | – | 46.8 nM | 20.1 nM |
| UCGGGCGUAGGAUAUGCUAUCACGGACAUGAGGAUCACCCAUGUCAGAUGUCCGGGCGAGGCAGAAGGGCGGUUUU | 74.1 nM | 120 nM | – | – |
| AUAUCUUGUCGAGGAUAUGUUGUAUUGAUCUGAAAACAUGAGGAUCACCCAUGUAUACGGUGGGAACAGAAGGUGAAUGUAGAA | 574 nM | 715 nM | – | – |
| GAUCGUAUCCUAGGAUAUUCAUUAAAACAUGAGGAUCACCCAUGUAAAUUGGGAGAAGGAGGAUACGAUCAACAGCGAAAGCUG | – | – | 35.3 nM | 6.52 nM |
| CAGCUGAAUGUGAGGAUAUCUAGAGCUUCGGCUCUAGAGAAGGCACAUGAGGAUCACCCAUGUCUCAACAGCUG | 39.2 nM | 296 nM | – | – |
| AGAGCCUCGUGAGGAUAUACAUGAGGAUCACCCAUGUAAUAAAGUGAACGGAGGAAACUCCGAAUGUAGAAGGCACGAGGCUCA | 44.5 nM | 391 nM | – | – |
| UCCGUGGCAUCUCGCGCAUGUCUACAUGAGGAUCACCCAUGUCAGGAUAUACGGAAUGUCGUUCCGUAGAAGGGACAAGGGCUG | 243 nM | 116 nM | – | – |
| GAUAAGGGCGAGGAUAUGCCAUUGGCUGAGGUCGUAGAAGGUGCCACAUGAGGAUCACCCAUGUAUCAAGUACG | 34.5 nM | 32.4 nM | – | – |
| AGUCGGAGCAGAGGAUAUACAUGAGGAUCACCCAUGUAAUAUGAUCUAGCCAGGAAACUGGCAAUGUAGAAGGCUGCUCCGACA | 92.3 nM | 797 nM | – | – |
| UUGCAGUCGUCAGGAUAUAGUAUUACGGCCAUUUAUUUUUUCAUACAUGAGGAUCACCCAUGUCGCUAGAAGGGAUUAUCGAUU | 49.1 nM | 45.4 nM | – | – |
| AUAUUUGUUUAGAAGGACAUGAGGAUCACCCAUGUCGCUGGGCGCGGGAAACCGUGGGCGGCCAUGUAGGAUAUAGGGAGAUAU | 36.6 nM | 24 nM | – | – |
| AGAUCCUGAGUCAGGAUAUAGAGGCGGUAGCCUGGCUAGAAGGGACAUGAGGAUCACCCAUGUGGGUUCGAGCC | 17.7 nM | 31.3 nM | – | – |
| GUGCCUUGGGAGAAGGAUAAUAAUAAAUAAAUAAUAGGAUAUUCAUACCGGAAACGGACAUGAGGAUCACCCAUGUGGCACAAA | – | – | 413 nM | 125 nM |
| CACCGUUAAGGAGGAUAUCGUACAUGAGGAUCACCCAUGUAAUAAAUGAGAAUUUCGGAUGUAUGCGAGAAGGCCUAAAUCGGC | 49.5 nM | 42 nM | – | – |
| UCGCUGCGAGGAUAUACAUGAGGAUCACCCAUGUGCGGGUCCGGGUCUUCGUCCAUUGGUAGAAGGCGCAGUGA | 45.3 nM | 554 nM | – | – |
| GACUGAAUACAGAAGGUGUUUGACAUGAGGAUCACCCAUGUGUUAUUCAGAUUCAUAGAAUAUAACAAGGAUAUGUAUAUAUCA | – | – | 228 nM | 61.6 nM |
| UUAAUGUGAGGAUAUCAGGUGUGCUAGCGUACUGGUACAUCUGAGAAGGCACAUGAGGAUCACCCAUGUUCCAG | 32.8 nM | 100 nM | – | – |
| CACAGGGAUUCAGGAUAUAUUAGCCGAGGCCGCGUAGAAGGGAAAUCCUGACAUGAGGAUCACCCAUGUUAACCCACUUUUCAU | – | – | 28.1 nM | 28.4 nM |
| AAUUAUUAUUGAGGAUAUCGUAUUGAAACAAUACGAGAAGGCGGGAUAAACAUGAGGAUCACCCAUGUGAGCCUGAUGCUUGUG | 18.1 nM | 16.5 nM | – | – |
| AUCGUGCUAGGAUAUACAGACGGGUGUAGACGUGCAGGCAAACAUGAGGAUCACCCAUGUAGAAGGAGUAGUUA | 159 nM | 88.8 nM | – | – |
| GCCAUCGCAUGAGGAUAUGGCACCGUUUCGGUGCCAGAAGGCAUGUCAAAUGACAUGAGGAUCACCCAUGUAGUUAAGAUGGCC | – | – | 157 nM | 13 nM |
